# Test results published in article PMC7316614 (ACS nano, 2020).
# Peptide text beside a SMILES is read from it.
# Assays:
# HepG2 cells [1] = assay: Cell viability / cytotoxicity; type: cell-based
# In short: (§1)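 HeLa and HepG2 grown in MEM with 10% (vol/vol) FBS and 0.5% (vol/vol) each penicillin and streptomycin, at 37 °C under 5% CO2. IC50 taken on the 2nd day of exposure to the test compound. Means ± SD from n > 3 independent experiments; significance by t-test.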
# HS-5 cells [2] = assay: Multidrug resistance; type: cell-based; conditions: normal cell line, Figure S5
# [3] = Critical micelle concentration; type: physicochemical; conditions: Figure S6
# Drug loading efficiency = type: physicochemical; conditions: determined from the LE%
# enterokinase (ENTK) = enterokinase (ENTK) (Homo sapiens, UniProt P98073); assay: Enzymatic cleavage by ENTK; type: biochemical; conditions: Flag-(C16)2 at 200 μM (above CMC), Figure S7D
# HeLa cells [4] = assay: Cell viability / cytotoxicity; type: cell-based; conditions: Flag-(C16)2 alone, 48h
# In short: as §1
# AML12 cells = assay: Cell viability / cytotoxicity; type: cell-based
# HS-5 cells [5] = assay: Cell viability / cytotoxicity; type: cell-based
# [6] = system: cytochrome c in HepG2 cells; assay: Cytochrome c in cytosol, Western blot; type: cell-based; conditions: 100, 50, 25 μM, 48 h
# In short: (§2)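 Cells were exposed to the test compound for 48 h (HepG2: 100, 50, 25 and 0 μM). The cytosol fraction was blotted for cytochrome c. Protein was quantified by Coomassie, and 20 μg per lane was run on SDS-PAGE and transferred to PVDF. Bands were quantified by densitometry. Data are means ± SD, n > 3, t-test.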
# [7] = system: cytochrome c in HeLa cells; assay: Cytochrome c in cytosol, Western blot; type: cell-based; conditions: different concentration, Figure S17
# In short: as §2
# HepG2 cells [8] = assay: Mitochondrial membrane potential by Rhodamine 123; type: cell-based; conditions: 50 μM, 48 h
# HeLa cells [9] = assay: Mitochondrial membrane potential by Rhodamine 123; type: cell-based; conditions: 48h, Rhodamine 123, Figure S15
# HepG2 cells [10] = assay: Mitochondrial accumulation, fluorescence imaging with MitoTracker; type: cell-based; conditions: Flag-(C16)2, 48h
# Self-assembly = type: physicochemical; conditions: 50 μM
# [11] = Solubility of the enzymatic product; type: physicochemical; conditions: direct suspension of the enzymatic product
# Chain of enterokinase (ENTK) (P98073 whole entry, species assumed): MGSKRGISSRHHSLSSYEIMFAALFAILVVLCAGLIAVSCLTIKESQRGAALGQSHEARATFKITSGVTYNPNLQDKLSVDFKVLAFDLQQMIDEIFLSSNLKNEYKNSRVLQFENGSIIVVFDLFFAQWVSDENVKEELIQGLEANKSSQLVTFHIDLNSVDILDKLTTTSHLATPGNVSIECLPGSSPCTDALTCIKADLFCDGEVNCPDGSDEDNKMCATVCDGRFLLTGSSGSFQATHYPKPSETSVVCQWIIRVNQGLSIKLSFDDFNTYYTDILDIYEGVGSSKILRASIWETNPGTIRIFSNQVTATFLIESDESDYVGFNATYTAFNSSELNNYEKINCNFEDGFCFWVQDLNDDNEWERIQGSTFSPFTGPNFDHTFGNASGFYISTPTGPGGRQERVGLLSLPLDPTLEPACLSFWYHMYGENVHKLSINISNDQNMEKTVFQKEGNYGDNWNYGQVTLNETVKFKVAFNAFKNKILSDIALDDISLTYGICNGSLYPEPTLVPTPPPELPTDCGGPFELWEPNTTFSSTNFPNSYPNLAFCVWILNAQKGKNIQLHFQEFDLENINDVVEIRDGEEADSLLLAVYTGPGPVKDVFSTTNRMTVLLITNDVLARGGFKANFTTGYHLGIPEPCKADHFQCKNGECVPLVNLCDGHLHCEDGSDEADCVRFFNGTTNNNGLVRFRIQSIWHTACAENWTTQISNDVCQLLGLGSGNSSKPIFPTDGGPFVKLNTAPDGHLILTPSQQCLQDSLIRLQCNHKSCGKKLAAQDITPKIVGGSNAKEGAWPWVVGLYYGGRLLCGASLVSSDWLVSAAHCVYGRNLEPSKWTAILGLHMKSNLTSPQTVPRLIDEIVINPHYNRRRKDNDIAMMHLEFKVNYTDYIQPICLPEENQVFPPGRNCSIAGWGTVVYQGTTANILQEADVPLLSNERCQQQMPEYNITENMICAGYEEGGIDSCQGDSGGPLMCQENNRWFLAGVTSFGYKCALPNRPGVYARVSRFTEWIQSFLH
molecule,measurement,setting,value
"O=C(N[C@H](CO)[C@H](O)c1ccc([N+](=O)[O-])cc1)C(Cl)Cl [CLRP, chloramphenicol, reference compound]","cell viability, HepG2","HepG2 cells [1]; free CLRP alone, Figure 2A",hardly suppresses the viability
same,"change of MDR, HS-5",HS-5 cells [2],Neither CLRP nor CLRP mixed with Flag-(C16)2 significantly change the MDR
"CCCCCCCCCCCCCCCCNC(=O)CC[C@H](NC(=O)CNC(=O)[C@H](CCCCN)NC(=O)[C@H](CC(=O)O)NC(=O)[C@H](CC(=O)O)NC(=O)[C@H](CC(=O)O)NC(=O)[C@H](CC(=O)O)NC(=O)[C@H](CCCCN)NC(=O)[C@H](Cc1ccc(O)cc1)NC(=O)[C@@H](N)CC(=O)O)C(=O)NCCCCCCCCCCCCCCCC [Flag-(C16)2] (HELM PEPTIDE1{D.Y.K.D.D.D.D.K.G.E.[CCCCCCCCCCCCCCCCN[*:1]]}|CHEM1{[CCCCCCCCCCCCCCCCN[*:1]]}$PEPTIDE1,CHEM1,10:R3-1:R1$$$V2.0)",critical micelle concentration (CMC),[3],43 µM
same,encapsulation capacity (EC),Drug loading efficiency,66.7 μg CLRP in per mg Flag-(C16)2 micelles
same,hydrolysis by ENTK,enterokinase (ENTK),hydrolyzes
same,"cell viability, HepG2","HepG2 cells [1]; Flag-(C16)2 alone, 48h",decrease of cell viability
same,"cell viability, HeLa",HeLa cells [4],decrease of cell viability
same,"cell death, AML12",AML12 cells,hardly induces cell death
same,"cell death, HS-5",HS-5 cells [5],hardly induces cell death
same,"cytochrome c in the cytosol, HepG2",[6],increased cytochrome c
same,"cytochrome c in the cytosol, HeLa",[7],increased cytochrome c
same,"mitochondrial membrane potential, HepG2",HepG2 cells [8],reduced mitochondrial membrane potential
same,"mitochondrial membrane potential, HeLa",HeLa cells [9],reduced mitochondrial membrane potential
same,"mitochondrial morphology, HepG2",HepG2 cells [10],fragmental mitochondria
same,self-assembly after adding ENTK,"Self-assembly; ENTK, 24 h, 37 °C, static light scattering",larger micelle-like aggregates
same,self-assembly in solution,Self-assembly; before ENTK,self-assembles into nanoparticles
Gly-Glu-(C16)2,solubility,[11],poor solubility
